Measured values taken from the EternaBench riboswitch data.

Tested on: MS2 coat protein
Experiment: apparent Kd, MS2 coat protein; higher = weaker binding; RNA-MaP array; FMN 200 µM where present
Method in brief: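 The apparent Kd comes from binding curves fitted cluster by cluster, filtered, and summarised as a median. Those curves followed SNAP-549-labelled MS2 coat protein from 0.7 or 1.5 nM, doubling to 3 µM, on Illumina sequencing-chip clusters where stalled E. coli RNA polymerase had transcribed the designs, without and then with constant ligand. The buffer was 100 mM Tris-HCl pH 7.5, 80 mM KCl, 4 mM MgCl2, BSA, DTT, yeast tRNA and Tween-20, and green signal was normalised to red-channel RNA signal and control-cluster median Fmax.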

[1] = designed as: ON switch for flavin mononucleotide, no ligand
[2] = ligand present: flavin mononucleotide, designed as: ON switch for flavin mononucleotide
[3] = designed as: OFF switch for flavin mononucleotide, no ligand
[4] = ligand present: flavin mononucleotide, designed as: OFF switch for flavin mononucleotide

Sequence	apparent Kd [1]	apparent Kd [2]	apparent Kd [3]	apparent Kd [4]
CAAAAGUAUAACAAUUUCAAGGCACAGGAUAUGAGUGUGCACAUGAGGAUCACCCAUGUUAUAACUUAGAAGGGUGACCAUUGC	427 nM	368 nM		
GGGUACAUCGGAGGAUAUCAUUUAAAUACAUGAGGAUCACCCAUGUCGAUGGAGACAUCGGAGAUUGAGAAGGCCGAUGUACCG	7.9 nM	5.57 nM		
GUGGUCAGACAUGAGGAUCACCCAUGUGGAAUAAAUAACAGACAGGAUAUUAAAUAUAGGAUAUAUAAGAAGGGUCGAUUGGUG	91.1 nM	91.6 nM		
GUGUACGGAGGAUAUGCUGGAAUCUAGCGAAGCUAGGUUCCACAUGAGGAUCACCCAUGUAGAAGGCUGUACAC			24.8 nM	14.2 nM
AAACCGCUAGGAUAUACGAAAUAAAACUCUGUACUUGAGGUACAUGAGGAUCACCCAUGUAGAAGGAGCUCGGA			119 nM	229 nM
GGUCGUCAAGUCAGGAUAUCGUUUAGUCGAUGUAACGAGAAGGGACAUGAGGAUCACCCAUGUCGUCUCAUCAG			18.9 nM	24.8 nM
GGGUACAUCGGAGGAUAUCAUGUAAAUACAUGAGGAUCACCCAUGUCGAUGGAGACAUCGGAGACUGAGAAGGCCGAUGUACCG	41.8 nM	7.18 nM		
AGGAGUUUGUAGAAGGACGACUAUUAAGUUUUCGUAGGAUAUACUAUUUACAUGAGGAUCACCCAUGUUUAAAUGGAACAAUGU			7.85 nM	9.08 nM
UAUAUUUAUGUAGGAUAUGGUAUACAAAGUAUACCAGAAGGACAUGAGGAUCACCCAUGUAUGAAAUUCCAUAAUUGCCGUGUA			16.1 nM	16.4 nM
UCCUGACAUGAGGAUCACCCAUGUAAUUCCUGCCGAGGAUAUGGGCAACAAAGCGGUUGGCCAGAAGGCGGACAGC	252 nM	150 nM		
GUACCUUAUGAGAAGGCGAUCAUAAAACGUGAUCGAGGAUAUCAUGUAAACAUGAGGAUCACCCAUGUAUGGGUAUUAUGGUAC	61.7 nM	18.4 nM		
GGUAGACAAAGUCUACCAAUACGAACAUGAGGAUCACCCAUGUAGGAUAUGCUACUCAAAGAGUAGCAGAAGGACAUGUGUCUU			29.5 nM	160 nM
UCGAAGUCCGCCGGACGGCGAGCGAGAAGGCACAAUGAAACGACUCUACAUGAGGAUCACCCAUGUGAGGAUAUCGCGACCUAG			8.27 nM	57.7 nM
AGGCGUAAGACAGGAUAUAGGCAGCGGGCUGGAAACGAAUACAAAGACAUGAGGAUCACCCAUGUCUAGAAGGGUCGUGGCGGG			9.05 nM	9.88 nM
GGUACUCAAAGAGUACCAAUACGAACAUGAGGAUCACCCAUGUAGGAUAUGAAAACGCCGGAGUAUCAGAAGGACAUGUGCCUA			12.6 nM	21.3 nM
UAGAAUCGAGGAUAUACAUGAGGAUCACCCAUGUGUUGCCGCAUGAUGUGAUCGUCAGGUAGAAGGCGAUUAUA			25.4 nM	18.7 nM
GCUGUGGCAUGAGGAUAUGGUCACGUUUCGUGACCAGAAGGCAUGUCAAUAGACAUGAGGAUCACCCAUGUAGUUAACACAGCA	497 nM	41.9 nM		
CGAGACCUCACAGGAUAUGCUGGACUUUGUCCAGCAGAAGGGUGAAAACAUGAGGAUCACCCAUGUAUGGUCUCCAAAUUUAAU	176 nM	13.9 nM		
UAGAUUUAUGUAGGAUAUACAUUUUUUAUGUAUGUAGAAGGACAUGAGGAUCACCCAUGUAAAUAAAUAUUAAAUAUCAUAAUU			30.4 nM	23.8 nM
GACGGGUGGGUAGGAUAUGGCUAUGUCUCAUUGCUAGAAGGACCAGCUGCUACAUGAGGAUCACCCAUGUCGUAGUGCACCCAG	189 nM	13.1 nM		
CGUUAAUAUCGAGGAUAUGUCUAGACACAUGAGGAUCACCCAUGUAUGUGUAUAGAAGGCGAUAUUAACAGCAUGUUACAUGCA	43 nM	15.6 nM		
